Measured values from different studies.
Compare with care: the assays were run in different laboratories.
Effect on: cell growth or viability

With `CC(=NNC(=S)Nc1ccccc1)c1ccc(Nc2nnc(-c3ccc(Cl)cc3)c3ccccc23)cc1` the cell death was 43% (MCF7; MTT; 0.625 µM).
With `CCOC(=O)c1nn(-c2cccc(Cl)c2)/c(=N/N=C(\C)c2ccc(NC(=O)c3ccccc3)cc2)s1` the viability was 6.34% (MCF7; MTT; 0.312 µM).
The cell death of `O=C(Nc1ccccc1)Nc1ccc(Oc2nnc(-c3ccc(Cl)cc3)c3ccccc23)cc1` is reported as 96.7% (MCF7; MTT; 2.5 µM).
`COc1ccc(CNC[C@](O)(COCc2ccc(OC)cc2)[C@@H]2CC[C@@H](C)C[C@H]2OCc2ccc(OC)cc2)cc1` gave an inhibition of 101% (MCF7; MTT; 30 µM, 72 h).
`CC(=O)c1nn(-c2ccccc2Cl)/c(=N/N=C(\C)c2ccc(NC(=O)c3ccccc3)cc2)s1` has a viability of 9.62% (MCF7; MTT; 0.156 µM).
The inhibition of `C[C@@H]1CC[C@@H]([C@](C)(O)Cn2ccnc2)[C@H](OCc2ccccc2)C1` is reported as 34.6% (MCF7; MTT; 30 µM, 72 h).
The cell death of `CC(=NNC(=O)c1ccc(N)cc1)c1ccc(Nc2nnc(-c3ccc(Cl)cc3)c3ccccc23)cc1` is reported as 94.6% (MCF7; MTT; 2.5 µM).
`CCOC(=O)c1nn(-c2cccc(Cl)c2)/c(=N/N=C(\C)c2ccc(NC(=O)c3ccc(Cl)cc3)cc2)s1` has a viability of 3.36% (MCF7; MTT; 1.25 µM).
`CC(=NNC(=O)c1ccccc1)c1ccc(Nc2nnc(-c3ccc(Cl)cc3)c3ccccc23)cc1` gave a cell death of 1.42% (MCF7; MTT; 0.625 µM).
`Cc1c(C(=O)O)ccc2c3n(nc12)[C@@H]1[C@H](C3)N(CC2CC2)[C@@]2(C(=O)Nc3cc(Cl)ccc32)[C@H]1c1cccc(Cl)c1F` has a GI50 of 0.31 nM (SJSA-1).
`COc1ccc(CNC[C@](O)(COCc2ccc(F)cc2)[C@@H]2CC[C@@H](C)C[C@H]2OCc2ccc(F)cc2)cc1` has an inhibition of 97.7% (MCF7; MTT; 10 µM, 72 h).
With `CC(=NNC(=O)c1ccccc1Cl)c1ccc(Nc2nnc(-c3ccc(Cl)cc3)c3ccccc23)cc1` the cell death was 0.177% (MCF7; MTT; 0.625 µM).
`CC(=O)Nc1ccc(/C(C)=N/N=c2\sc(C(C)=O)nn2-c2ccc(C)cc2)cc1` has a viability of 5.39% (MCF7; MTT; 10 µM).
For `C[C@@H]1CC[C@@H]([C@@](C)(O)Cn2cnc3ccccc32)[C@H](OCc2ccccc2)C1`, the inhibition was 55.2% (MCF7; MTT; 10 µM, 72 h).
For `C=CC(=O)NC1CCN(c2ncc3ncnc(Nc4ccc(Oc5ccc6c(c5)ncn6C)c(C)c4)c3n2)CC1`, the EC50 was 82.4 nM (SW-620).
With `COc1ccc(CNC[C@@](C)(O)[C@@H]2CC[C@@H](C)C[C@H]2OCc2ccccc2)cc1` the inhibition was 92.4% (MCF7; MTT; 10 µM, 72 h).
The viability of `CC(=O)c1nn(-c2ccc(C)cc2)/c(=N/N=C(\C)c2ccc(NC(=O)c3ccccc3)cc2)s1` is reported as 4.79% (MCF7; MTT; 0.625 µM).
The inhibition of `C=C(COCc1ccc(OC)cc1)[C@@H]1CC[C@@H](C)C[C@H]1OCc1ccc(OC)cc1` is reported as 24% (MCF7; MTT; 30 µM, 72 h).
For `S=C(Nc1ccccc1)Nc1ccc(Oc2nnc(-c3ccc(Cl)cc3)c3ccccc23)cc1`, the cell death was 97.2% (MCF7; MTT; 10 µM).
